Results: ChEMBL document CHEMBL1132289, “Novel potent and selective central 5-HT3 receptor ligands provided with different intrinsic efficacy. 2. Molecular basis of the intrinsic efficacy of arylpiperazine derivatives at the central 5-HT3 receptors” (J Med Chem, 1999)

Experiments:
[1] = molecular target: T1, Serotonin 3 (5-HT3) receptor (Rattus norvegicus) (UniProt P35563+Q9JJ16); assay: Intrinsic efficacy against 5-hydroxytryptamine 3 receptor; PA means partial agonist; type: functional; conditions: filed as partial agonist
Outline: (§1)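 NG 108-15 cells grown 2 days, washed, then exposed 10 min at 37 °C to buffer containing 10 mM guanidinium, [14C]guanidinium, 10 μM substance P, and/or 1 μM 5-HT, with eight drug concentrations. Cells lysed in NaOH, then scintillation counting. EC50 for agonists, IC50 for antagonists. Triplicate per concentration.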

[2] = test system: NG108-15; assay: (§2) Quantitative effect on the [14C]guanidinium accumulation in NG 108-15 cells (mouse neuroblastoma and rat glioma hybrid cells); type: functional, cell-based; conditions: Murinae; outline: as §1
[3] = molecular target: T1, Serotonin 3 (5-HT3) receptor (Rattus norvegicus); assay: Intrinsic efficacy against 5-hydroxytryptamine 3 receptor; A means pure agonist; type: functional; conditions: filed as agonist
Outline: (§3)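 Mouse neuroblastoma × rat glioma NG 108-15 cells grown 2 days in DMEM; washed, then incubated 10 min at 37 °C in guanidinium buffer B (135 mM NaCl, 10 mM guanidinium, pH 7.4) with […] [14C]guanidinium, 10 μM substance P, 1 μM 5-HT where indicated, eight drug concentrations; ice-cold choline wash, NaOH lysis, scintillation counting. Triplicates; EC50 (agonists/partial agonists) or IC50 (antagonists).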

[4] = molecular target: T2, Serotonin 3 (5-HT3) receptor (Rattus norvegicus, UniProt P35563+Q9JJ16); assay: Inhibition of [3H]granisetron binding to 5-hydroxytryptamine 3 receptor of rat cortical membrane
T2 sequence (P35563 whole entry): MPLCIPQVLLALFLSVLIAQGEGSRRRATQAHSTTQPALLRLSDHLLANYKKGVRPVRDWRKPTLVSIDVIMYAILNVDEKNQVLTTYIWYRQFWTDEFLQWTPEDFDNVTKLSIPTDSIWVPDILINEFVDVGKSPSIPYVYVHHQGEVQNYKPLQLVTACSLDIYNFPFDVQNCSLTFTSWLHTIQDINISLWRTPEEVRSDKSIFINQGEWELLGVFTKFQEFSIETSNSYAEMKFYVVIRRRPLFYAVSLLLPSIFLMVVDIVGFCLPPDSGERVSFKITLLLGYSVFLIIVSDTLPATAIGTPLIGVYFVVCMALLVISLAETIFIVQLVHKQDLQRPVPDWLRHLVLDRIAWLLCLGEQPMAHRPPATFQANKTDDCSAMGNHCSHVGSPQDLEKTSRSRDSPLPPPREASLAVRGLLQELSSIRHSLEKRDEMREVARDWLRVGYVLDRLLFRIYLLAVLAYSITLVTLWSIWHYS
T2 sequence (Q9JJ16 whole entry): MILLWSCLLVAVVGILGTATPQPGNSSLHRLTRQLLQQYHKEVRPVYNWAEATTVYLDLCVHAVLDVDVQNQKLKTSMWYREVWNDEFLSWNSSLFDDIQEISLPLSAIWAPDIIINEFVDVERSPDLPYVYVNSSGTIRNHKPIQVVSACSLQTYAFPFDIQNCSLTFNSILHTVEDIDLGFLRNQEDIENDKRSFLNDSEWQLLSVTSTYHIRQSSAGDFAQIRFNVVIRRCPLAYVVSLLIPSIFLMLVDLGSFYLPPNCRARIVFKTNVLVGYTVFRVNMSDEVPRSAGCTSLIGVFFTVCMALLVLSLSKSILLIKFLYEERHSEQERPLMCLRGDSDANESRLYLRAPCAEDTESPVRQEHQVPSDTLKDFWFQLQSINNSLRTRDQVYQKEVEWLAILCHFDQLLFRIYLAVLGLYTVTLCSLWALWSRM

[5] = molecular target: T2, Serotonin 3 (5-HT3) receptor; assay: Inhibition of [3H]granisetron binding to 5-hydroxytryptamine 3 receptor (5-HT 3 receptor) of rat cortex and hippocampus tissue; type: tissue-based
[6] = molecular target: T1, Serotonin 3 (5-HT3) receptor (Rattus norvegicus); assay: Intrinsic efficacy for rat 5-hydroxytryptamine 3 receptor; type: protein-complex assay; conditions: filed as antagonist
[7] = test system: NG108-15; assay: as §2; type: functional, cell-based; conditions: Murinae; remark: listed apart in the source
[8] = molecular target: T3, 5-hydroxytryptamine receptor 1A (Rattus norvegicus, UniProt P19327); assay: Binding affinity against 5-hydroxytryptamine 1A receptor of rat hippocampus tissue.; type: tissue-based
T3 sequence (P19327 whole entry): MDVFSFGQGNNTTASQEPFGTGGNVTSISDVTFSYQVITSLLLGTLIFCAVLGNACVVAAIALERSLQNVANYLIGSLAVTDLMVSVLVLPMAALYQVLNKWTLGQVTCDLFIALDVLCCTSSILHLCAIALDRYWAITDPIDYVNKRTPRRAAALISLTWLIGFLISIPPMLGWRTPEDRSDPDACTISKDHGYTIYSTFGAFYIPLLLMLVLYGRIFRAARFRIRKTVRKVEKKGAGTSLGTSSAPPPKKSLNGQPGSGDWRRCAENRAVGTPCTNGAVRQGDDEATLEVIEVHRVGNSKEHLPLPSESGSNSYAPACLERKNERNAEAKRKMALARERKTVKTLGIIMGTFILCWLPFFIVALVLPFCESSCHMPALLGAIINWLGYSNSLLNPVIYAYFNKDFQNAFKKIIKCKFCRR
Outline: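 Rat tissue homogenized in ice-cold 50 mM Tris HCl, resuspended in 50 mM Tris HCl pH 7.4. [3H]8-OH-DPAT 0.5 nM final, 4 mg tissue/sample, 0.5 mL incubation. Stopped by vacuum filtration through GF/B filters, scintillation counting. Mean ± SEM of three determinations.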

[9] = molecular target: Sodium-dependent serotonin transporter (Rattus norvegicus, UniProt P31652); assay: Binding affinity towards Serotonin transporter was determined in rat forebrain membrane; type: cell membranes
Outline: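 Membranes stored at -80 °C. [3H]paroxetine 0.1 nM final, 2 mg tissue/sample, 2.0 mL, in 50 mM Tris HCl pH 7.4 with 120 mM NaCl and 5 mM KCl. Filters presoaked in 0.5% poly(ethylenimine). Mean ± SEM of three determinations.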

[10] = molecular target: T4, 5-hydroxytryptamine receptor 2A (Rattus norvegicus, UniProt P14842); assay: Binding affinity against 5-hydroxytryptamine 2A receptor of rat pre-frontal cortex.
Outline: (§4)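 Membranes incubated with [3H]ketanserin 0.5 nM final, 8 mg tissue/sample, 0.5 mL, 50 mM Tris HCl pH 7.7. Filtration through GF/B filters, then scintillation counting. […] Mean ± SEM of three determinations.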

[11] = molecular target: T5, 5-hydroxytryptamine receptor 2C (Rattus norvegicus, UniProt P08909); assay: Binding affinity against 5-hydroxytryptamine 2C receptor of rat cortex.
T5 sequence (P08909 whole entry): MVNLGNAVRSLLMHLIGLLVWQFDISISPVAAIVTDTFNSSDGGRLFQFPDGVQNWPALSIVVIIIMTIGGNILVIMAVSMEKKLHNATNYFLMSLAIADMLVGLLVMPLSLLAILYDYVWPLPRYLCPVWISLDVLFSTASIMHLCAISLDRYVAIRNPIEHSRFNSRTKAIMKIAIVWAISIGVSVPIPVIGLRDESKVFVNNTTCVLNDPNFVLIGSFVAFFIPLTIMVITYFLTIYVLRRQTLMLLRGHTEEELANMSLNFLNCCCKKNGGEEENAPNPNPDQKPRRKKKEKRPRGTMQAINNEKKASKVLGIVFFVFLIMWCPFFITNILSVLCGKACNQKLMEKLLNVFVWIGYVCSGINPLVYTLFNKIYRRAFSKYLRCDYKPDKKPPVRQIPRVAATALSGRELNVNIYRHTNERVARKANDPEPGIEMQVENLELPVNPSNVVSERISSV

[12] = molecular target: T6, 5-hydroxytryptamine receptor 1B (Rattus norvegicus, UniProt P28564); assay: Binding affinity against 5-hydroxytryptamine 1B receptor of rat striatum.; type: tissue-based
[13] = molecular target: T6, 5-hydroxytryptamine receptor 1B; assay: Binding affinity against 5-hydroxytryptamine 1B receptor of rat striatum; type: tissue-based
Outline: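 [3H]5-HT 2.3 nM final, 14 mg tissue/sample, 1.0 mL, in 50 mM Tris HCl pH 7.7 with 10 μM pargyline, 4 mM CaCl2 and 0.1% ascorbic acid. Filtration through GF/B filters, scintillation counting. […] Mean ± SEM of three determinations.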

[14] = molecular target: T5, 5-hydroxytryptamine receptor 2C; assay: Binding affinity against 5-hydroxytryptamine 2C receptor of rat cortex; type: tissue-based
[15] = molecular target: T4, 5-hydroxytryptamine receptor 2A; assay: Binding affinity against 5-hydroxytryptamine 2A receptor of rat pre-frontal cortex; type: tissue-based; outline: as §4
[16] = test system: NG108-15; assay: Quantitative effect on the [14C]guanidinium accumulation in NG 108-15 cells.; type: functional, cell-based; conditions: Murinae; outline: as §3

T4 sequence (P14842 whole entry): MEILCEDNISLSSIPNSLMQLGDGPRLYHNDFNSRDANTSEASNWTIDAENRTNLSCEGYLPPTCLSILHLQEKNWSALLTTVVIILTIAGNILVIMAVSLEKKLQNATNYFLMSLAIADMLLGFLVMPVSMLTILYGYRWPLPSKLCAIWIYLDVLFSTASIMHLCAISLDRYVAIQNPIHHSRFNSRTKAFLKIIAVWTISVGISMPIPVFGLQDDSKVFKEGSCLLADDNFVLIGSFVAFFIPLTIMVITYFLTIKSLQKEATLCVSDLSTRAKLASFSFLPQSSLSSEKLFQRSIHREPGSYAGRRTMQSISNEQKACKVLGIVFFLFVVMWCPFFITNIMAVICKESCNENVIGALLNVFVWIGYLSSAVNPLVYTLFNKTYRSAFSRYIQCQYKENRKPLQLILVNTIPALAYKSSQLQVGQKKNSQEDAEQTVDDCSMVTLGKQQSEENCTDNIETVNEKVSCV
T6 sequence (P28564 whole entry): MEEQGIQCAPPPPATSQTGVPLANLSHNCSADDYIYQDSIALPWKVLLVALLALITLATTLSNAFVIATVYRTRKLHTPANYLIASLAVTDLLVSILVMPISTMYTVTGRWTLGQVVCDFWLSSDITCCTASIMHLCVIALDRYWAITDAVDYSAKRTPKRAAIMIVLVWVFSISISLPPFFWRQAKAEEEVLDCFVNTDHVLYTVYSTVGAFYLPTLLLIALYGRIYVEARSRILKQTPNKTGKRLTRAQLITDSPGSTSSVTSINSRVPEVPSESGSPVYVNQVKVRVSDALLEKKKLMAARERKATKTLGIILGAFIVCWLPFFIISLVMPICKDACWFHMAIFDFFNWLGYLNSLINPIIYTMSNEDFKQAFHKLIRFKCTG
Chain of Sodium-dependent serotonin transporter (P31652 whole entry): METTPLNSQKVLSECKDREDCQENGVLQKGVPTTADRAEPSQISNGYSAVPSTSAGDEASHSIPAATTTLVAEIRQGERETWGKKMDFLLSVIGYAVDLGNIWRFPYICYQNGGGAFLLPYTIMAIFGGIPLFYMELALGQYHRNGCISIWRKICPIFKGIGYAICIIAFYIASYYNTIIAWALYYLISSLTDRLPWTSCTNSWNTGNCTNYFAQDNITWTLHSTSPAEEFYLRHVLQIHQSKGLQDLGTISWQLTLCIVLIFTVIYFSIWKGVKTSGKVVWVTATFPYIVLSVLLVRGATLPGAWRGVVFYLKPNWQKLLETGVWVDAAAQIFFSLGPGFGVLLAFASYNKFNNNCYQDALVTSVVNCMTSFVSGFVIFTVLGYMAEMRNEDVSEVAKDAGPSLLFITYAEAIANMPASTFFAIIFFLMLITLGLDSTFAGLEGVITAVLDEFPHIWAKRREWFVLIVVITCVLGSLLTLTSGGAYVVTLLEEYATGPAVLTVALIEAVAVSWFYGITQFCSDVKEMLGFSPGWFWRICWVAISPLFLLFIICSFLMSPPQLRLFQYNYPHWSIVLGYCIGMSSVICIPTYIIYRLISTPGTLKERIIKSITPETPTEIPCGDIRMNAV

## CN1CCN(c2nc3ccccc3c3c2CCCC3)CC1
[1]
  Intrinsic efficacy: Partial agonist
[2]
  EC50: 0.25 nM

## CN1CCN(c2nc3ccccc3c3ccccc23)CC1
[3]
  Intrinsic efficacy: Agonist
[2]
  EC50: 10 nM

## c1ccc2c(c1)CCc1c(N3CCOCC3)nc3ccccc3c1-2
[4]
  Ki: > 5300 nM

## CN1CCN(c2nc3c(c4c2CCc2ccccc2-4)CCCC3)CC1
[5]
  Ki: 2300 nM

## CCCCOC(=O)c1c(N2CCN(C)CC2)nc2cccc3c2c1-c1ccccc1-3
[5]
  Ki: 78 nM

## CN1CCN(c2nc3ccccc3c3c2CCc2ccccc2-3)CC1
[6]
  Intrinsic efficacy: Antagonist
[5]
  Ki: 4.2 nM
[7]
  IC50: 4.6 nM

## CN1CCN(c2nccc3c2ccc2ccccc23)CC1
[5]
  Ki: 29 nM
[3]
  Intrinsic efficacy: Agonist
[2]
  EC50: 30 nM

## CN1CCN(c2nc3ccccc3c3c2ccc2ccccc23)CC1
[4]
  Ki: 46 nM

## CN1CCN(c2nc3ccccc3c3c2CCc2sccc2-3)CC1
[6]
  Intrinsic efficacy: Antagonist
[8]
  Ki: 12000 nM
[9]
  Ki: 4600 nM
[10]
  Ki: 3100 nM
[11]
  Ki: 420000 nM
[12]
  Ki: 1500 nM
[4]
  Ki: 5.7 nM
[7]
  IC50: 62 nM

## CN1CCN(c2nc3ccccc3c3c2C(=O)c2ccccc2-3)CC1
[6]
  Intrinsic efficacy: Antagonist
[5]
  Ki: 20 nM
[7]
  IC50: 139 nM

## CN1C2CCCC1CC(NC(=O)c1nn(C)c3ccccc13)C2 (stereo not drawn)
[6]
  Intrinsic efficacy: Antagonist

## CN1CCN(c2nc3c(c4c2CSc2ccccc2-4)CCCC3)CC1
[5]
  Ki: 2700 nM

## CN1CCN(c2nc3ccccc3c3c2CC2CCC3C2)CC1 (stereo not drawn)
[6]
  Intrinsic efficacy: Antagonist
[7]
  IC50: 8 nM

## CCOC(=O)c1c(N2CCN(C)CC2)nc2cccc3c2c1-c1ccccc1-3
[5]
  Ki: 3.9 nM

## CN1CCN(c2nc3ccccc3c(-c3ccccc3)c2COC(=O)c2ccccc2)CC1
[6]
  Intrinsic efficacy: Antagonist
[13]
  Ki: 7600 nM
[8]
  Ki: 4100 nM
[14]
  Ki: 31 nM
[5]
  Ki: 8.8 nM
[9]
  Ki: 1100 nM
[15]
  Ki: > 10000 nM
[7]
  IC50: 9 nM

## CN1CCN(c2ccnc3c2ccc2ccccc23)CC1
[5]
  Ki: 490 nM

## CN1CCN(c2cc(C34C[C@H]5C[C@@H](C3)C[C@@H](C4)C5)c3ccccc3n2)CC1
[6]
  Intrinsic efficacy: Antagonist
[5]
  Ki: 80 nM
[7]
  IC50: 80 nM

## CN1CCN(c2nc3ccccc3c3c2CSc2ccccc2-3)CC1
[4]
  Ki: 19 nM

## CN1CCN(c2nccc3c2CCc2ccccc2-3)CC1
[5]
  Ki: 16 nM
[3]
  Intrinsic efficacy: Agonist
[2]
  EC50: 7 nM

## CCCN(CCC)C(=O)c1c(N2CCN(C)CC2)nc2cccc3c2c1-c1ccccc1-3
[5]
  Ki: 3 nM
[1]
  Intrinsic efficacy: Partial agonist

## CN1CCN(c2cc3c4c(cccc4n2)-c2ccccc2-3)CC1
[13]
  Ki: 640 nM
[8]
  Ki: 24000 nM
[14]
  Ki: > 10000 nM
[5]
  Ki: 1.8 nM
[9]
  Ki: 1600 nM
[1]
  Intrinsic efficacy: Partial agonist
[15]
  Ki: 13000 nM
[2]
  EC50: 12 nM

## CN1CCN(c2nc3ccccc3c3c2CCC2CCCCC32)CC1 (stereo not drawn)
[6]
  Intrinsic efficacy: Antagonist
[4]
  Ki: 29 nM
[7]
  IC50: 250 nM

## c1ccc2c(c1)ccc1c(N3CCOCC3)nccc12
[5]
  Ki: 4900 nM

## NCCc1c[nH]c2ccc(O)cc12 [SEROTONIN]
[3]
  Intrinsic efficacy: Agonist
[16]
  EC50: 298 nM

## c1ccc2nc(N3CCNCC3)ccc2c1
[3]
  Intrinsic efficacy: Agonist
